Experimental data: ChEMBL document CHEMBL4706730, “A Set of Highly Sensitive Sirtuin Fluorescence Probes for Screening Small-Molecular Sirtuin Defatty-Acylase Inhibitors” (ACS Med Chem Lett, 2021)
Numbered stars: 1 amine (or outer) side, 2 acyl side, 3 side chain; on linkers, the order of the positions; unused ones are H or OH. Square brackets hold non-standard residues; d marks the D form. Peptide text beside a SMILES is read from it. * marks the point of attachment. X1 = O=C(O)c1cc(NC(=S)*)ccc1-c1c2ccc(=O)cc-2oc2cc(O)ccc12; X2 = CN(CCC(=O)*)c1ccc(/N=N/c2ccc([N+](=O)[O-])cc2)cc1; Achc(trans-4) = O=C([C@H]1CC[C@H](N[*:1])CC1)[*:2]; X3 = CN(C)c1ccc(/N=N/c2ccc(CCC(=O)*)cc2)cc1

Key:
[1] = molecular target: T1, NAD-dependent protein deacetylase sirtuin-3, mitochondrial (Homo sapiens) (UniProt Q9NTG7); test: Binding affinity to SIRT3 (unknown origin) assessed as increase in fluorescence intensity at 2.5 uM measured at 5 mins interval for 1 hr in presence of NAD+ by fluorometric method relative to control
T1 sequence (whole entry): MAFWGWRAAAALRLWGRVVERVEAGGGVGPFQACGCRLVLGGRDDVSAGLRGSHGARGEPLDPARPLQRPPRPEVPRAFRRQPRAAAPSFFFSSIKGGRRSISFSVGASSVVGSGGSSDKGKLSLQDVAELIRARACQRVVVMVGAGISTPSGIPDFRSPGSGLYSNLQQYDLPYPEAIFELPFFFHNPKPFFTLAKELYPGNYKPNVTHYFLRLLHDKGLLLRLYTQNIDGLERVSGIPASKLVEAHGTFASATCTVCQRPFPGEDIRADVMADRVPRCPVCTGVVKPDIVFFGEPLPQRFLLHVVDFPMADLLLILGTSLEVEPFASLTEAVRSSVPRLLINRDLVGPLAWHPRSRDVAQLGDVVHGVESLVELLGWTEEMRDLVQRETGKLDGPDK
Procedure, shortened: (§1)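 Each FITC/quencher FRET peptide probe was incubated with recombinant SIRT1–7 in 96-well half-area plates at 37 °C for 1 h. The fluorescence increase is reported as a fold change, SIRT(+) signal over SIRT(−) signal, after 1 h.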

[2] = molecular target: NAD-dependent protein deacylase sirtuin-5, mitochondrial (Homo sapiens) (UniProt Q9NXA8); test: Binding affinity to SIRT5 (unknown origin) assessed as increase in fluorescence intensity at 2.5 uM measured at 5 mins interval for 1 hr in presence of NAD+ by fluorometric method relative to control; procedure, shortened: as §1
Sequence of NAD-dependent protein deacylase sirtuin-5, mitochondrial (Homo sapiens) (Q9NXA8 37-310 limits assumed): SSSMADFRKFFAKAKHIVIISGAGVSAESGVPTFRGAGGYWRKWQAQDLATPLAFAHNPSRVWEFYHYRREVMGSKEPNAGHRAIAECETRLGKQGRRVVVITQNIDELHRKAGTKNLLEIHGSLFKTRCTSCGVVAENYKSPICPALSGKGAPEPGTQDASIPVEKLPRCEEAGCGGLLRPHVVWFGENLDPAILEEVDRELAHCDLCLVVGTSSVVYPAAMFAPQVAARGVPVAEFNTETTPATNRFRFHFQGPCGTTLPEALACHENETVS

[3] = molecular target: T2, NAD-dependent protein lipoamidase sirtuin-4, mitochondrial (Homo sapiens) (UniProt Q9Y6E7); test: Binding affinity to SIRT4 (unknown origin) assessed as increase in fluorescence intensity at 2.5 uM measured at 5 mins interval for 1 hr in presence of NAD+ by fluorometric method relative to control; procedure, shortened: as §1
T2 sequence (whole entry): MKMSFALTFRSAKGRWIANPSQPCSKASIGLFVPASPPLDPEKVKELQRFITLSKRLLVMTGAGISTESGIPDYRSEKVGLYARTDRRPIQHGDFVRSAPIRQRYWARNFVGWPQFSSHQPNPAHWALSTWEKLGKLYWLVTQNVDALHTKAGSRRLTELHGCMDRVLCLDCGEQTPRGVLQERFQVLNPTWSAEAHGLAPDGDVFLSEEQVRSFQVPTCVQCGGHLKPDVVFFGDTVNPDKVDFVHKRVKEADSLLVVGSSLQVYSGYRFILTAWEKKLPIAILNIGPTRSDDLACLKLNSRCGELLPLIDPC

[4] = molecular target: T3, NAD-dependent protein deacetylase sirtuin-1 (Homo sapiens) (UniProt Q96EB6); test: Binding affinity to SIRT1 (unknown origin) assessed as increase in fluorescence intensity at 2.5 uM measured at 5 mins interval for 1 hr in presence of NAD+ by fluorometric method relative to control; procedure, shortened: as §1
T3 sequence (whole entry): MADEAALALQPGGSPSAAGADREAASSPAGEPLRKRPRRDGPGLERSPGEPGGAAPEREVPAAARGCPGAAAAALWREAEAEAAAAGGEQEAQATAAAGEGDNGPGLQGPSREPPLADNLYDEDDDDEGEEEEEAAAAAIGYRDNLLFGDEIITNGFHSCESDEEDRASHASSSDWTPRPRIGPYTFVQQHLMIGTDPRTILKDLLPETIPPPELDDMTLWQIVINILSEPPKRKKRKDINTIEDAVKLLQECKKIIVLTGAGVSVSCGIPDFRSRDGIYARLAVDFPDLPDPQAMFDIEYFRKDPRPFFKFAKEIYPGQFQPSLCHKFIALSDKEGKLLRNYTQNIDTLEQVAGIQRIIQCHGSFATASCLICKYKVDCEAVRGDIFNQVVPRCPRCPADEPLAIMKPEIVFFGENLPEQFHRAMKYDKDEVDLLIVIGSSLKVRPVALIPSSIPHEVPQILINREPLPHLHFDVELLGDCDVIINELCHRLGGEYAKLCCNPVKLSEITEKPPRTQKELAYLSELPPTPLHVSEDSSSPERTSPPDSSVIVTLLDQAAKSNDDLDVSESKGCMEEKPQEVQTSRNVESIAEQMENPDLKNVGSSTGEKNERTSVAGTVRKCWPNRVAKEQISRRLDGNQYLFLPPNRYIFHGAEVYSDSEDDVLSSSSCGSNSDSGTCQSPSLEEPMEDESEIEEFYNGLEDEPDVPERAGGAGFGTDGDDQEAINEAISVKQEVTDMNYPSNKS

[5] = molecular target: NAD-dependent protein deacylase sirtuin-6 (Homo sapiens) (UniProt Q8N6T7); test: Binding affinity to SIRT6 (unknown origin) assessed as increase in fluorescence intensity at 2.5 uM measured at 5 mins interval for 1 hr in presence of NAD+ by fluorometric method relative to control; procedure, shortened: as §1
Sequence of NAD-dependent protein deacylase sirtuin-6 (Homo sapiens) (Q8N6T7 whole entry): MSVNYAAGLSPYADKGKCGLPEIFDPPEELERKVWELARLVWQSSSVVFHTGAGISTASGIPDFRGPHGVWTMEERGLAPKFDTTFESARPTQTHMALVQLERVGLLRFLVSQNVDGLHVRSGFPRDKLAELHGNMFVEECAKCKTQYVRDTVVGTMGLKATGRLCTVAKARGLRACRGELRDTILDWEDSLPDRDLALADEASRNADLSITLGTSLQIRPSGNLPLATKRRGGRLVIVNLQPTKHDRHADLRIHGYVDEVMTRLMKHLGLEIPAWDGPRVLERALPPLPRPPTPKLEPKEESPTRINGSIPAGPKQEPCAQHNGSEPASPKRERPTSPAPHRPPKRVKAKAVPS

[6] = molecular target: T4, NAD-dependent protein deacetylase sirtuin-2 (Homo sapiens) (UniProt Q8IXJ6); test: Binding affinity to SIRT2 (unknown origin) assessed as increase in fluorescence intensity at 2.5 uM measured at 5 mins interval for 1 hr in presence of NAD+ by fluorometric method relative to control; procedure, shortened: as §1
T4 sequence (whole entry): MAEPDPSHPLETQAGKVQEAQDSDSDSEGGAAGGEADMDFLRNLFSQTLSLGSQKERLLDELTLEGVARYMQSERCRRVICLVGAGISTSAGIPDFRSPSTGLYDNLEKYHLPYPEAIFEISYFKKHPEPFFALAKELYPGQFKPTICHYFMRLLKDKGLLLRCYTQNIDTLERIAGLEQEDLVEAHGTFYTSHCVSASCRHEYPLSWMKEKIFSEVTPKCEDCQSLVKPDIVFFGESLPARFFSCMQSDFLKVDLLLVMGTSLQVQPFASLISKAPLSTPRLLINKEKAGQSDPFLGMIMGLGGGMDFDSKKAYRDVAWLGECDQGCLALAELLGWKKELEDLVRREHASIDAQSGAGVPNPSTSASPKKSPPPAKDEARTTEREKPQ

[7] = molecular target: T5, NAD-dependent protein deacetylase sirtuin-7 (Homo sapiens) (UniProt Q9NRC8); test: Binding affinity to SIRT7 (unknown origin) assessed as increase in fluorescence intensity at 2.5 uM measured at 5 mins interval for 1 hr in presence of NAD+ by fluorometric method relative to control; procedure, shortened: as §1
T5 sequence (whole entry): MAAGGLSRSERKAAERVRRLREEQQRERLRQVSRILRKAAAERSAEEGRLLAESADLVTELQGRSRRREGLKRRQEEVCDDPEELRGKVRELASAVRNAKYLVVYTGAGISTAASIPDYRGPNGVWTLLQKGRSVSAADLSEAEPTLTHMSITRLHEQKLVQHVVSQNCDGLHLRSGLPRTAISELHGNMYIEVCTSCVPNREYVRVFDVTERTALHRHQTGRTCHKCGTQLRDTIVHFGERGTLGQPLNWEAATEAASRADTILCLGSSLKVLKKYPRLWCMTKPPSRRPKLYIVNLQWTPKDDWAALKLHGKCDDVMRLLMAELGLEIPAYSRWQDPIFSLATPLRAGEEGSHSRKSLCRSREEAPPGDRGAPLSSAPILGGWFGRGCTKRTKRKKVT

Structure (SMILES)	fold change (FC) [1]	fold change (FC) [2]	fold change (FC) [3]	fold change (FC) [4]	fold change (FC) [5]	fold change (FC) [6]	fold change (FC) [7]
CC[C@H](C)[C@H](NC(=O)[C@H](CCCNC(=N)N)NC(=O)[C@H](Cc1ccccc1)NC(=O)[C@H](CC(N)=O)NC(=O)[C@H]1CC[C@H](NC(=S)Nc2ccc(-c3c4ccc(=O)cc-4oc4cc(O)ccc34)c(C(=O)O)c2)CC1)C(=O)N[C@@H](CCCCNC(=O)CCc1ccc(/N=N/c2ccc(N(C)C)cc2)cc1)C(=O)N[C@@H](CCCNC(=N)N)C(=O)N[C@@H](Cc1ccc(O)cc1)C(=O)N[C@@H](CO)C(=O)N[C@@H](CC(N)=O)C(N)=O (X1-[Achc(trans-4)]NFRIK(X3)RYSN-NH2)	1.92	1.11	1.14	4.79	1.07	1.85	1.04
C[C@H](NC(=O)CNC(=O)CNC(=O)[C@H]1CC[C@H](NC(=S)Nc2ccc(-c3c4ccc(=O)cc-4oc4cc(O)ccc34)c(C(=O)O)c2)CC1)C(=O)N[C@@H](CCCCNC(=O)CCc1ccc(/N=N/c2ccc(N(C)C)cc2)cc1)C(=O)N[C@@H](CCCNC(=N)N)C(=O)N[C@@H](Cc1c[nH]cn1)C(=O)N[C@@H](CCCNC(=N)N)C(N)=O	5.45	1.03	0.92	10.9	1.05	4.72	1.01
CC[C@H](C)[C@H](NC(=O)[C@H](CCCNC(=N)N)NC(=O)[C@H](Cc1ccc(O)cc1)NC(=O)[C@H](CC(=O)O)NC(=O)[C@H]1CC[C@H](NC(=S)Nc2ccc(-c3c4ccc(=O)cc-4oc4cc(O)ccc34)c(C(=O)O)c2)CC1)C(=O)N[C@@H](CCCCNC(=O)CCc1ccc(/N=N/c2ccc(N(C)C)cc2)cc1)C(=O)N[C@@H](CCCNC(=N)N)C(=O)N[C@@H](Cc1ccc(O)cc1)C(=O)N[C@@H](Cc1c[nH]cn1)C(=O)N[C@H](C(N)=O)[C@@H](C)O (X1-[Achc(trans-4)]DYRIK(X3)RYHT-NH2)	1.96	1.09	1.11	4.76	1.05	1.92	1.01
C[C@H](NC(=O)[C@@H](NC(=O)[C@H](CCC(N)=O)NC(=O)[C@H]1CC[C@H](NC(=S)Nc2ccc(-c3c4ccc(=O)cc-4oc4cc(O)ccc34)c(C(=O)O)c2)CC1)[C@@H](C)O)C(=O)N[C@@H](CCCNC(=N)N)C(=O)N[C@@H](CCCCNC(=O)CCN(C)c1ccc(/N=N/c2ccc([N+](=O)[O-])cc2)cc1)C(=O)N[C@@H](CO)C(=O)N[C@H](C(=O)NCC(=O)NCC(=O)O)[C@@H](C)O		1.07	1.2	6.06	9.38	4.06	1.04
C[C@H](NC(=O)CNC(=O)CNC(=O)[C@H](CCCCN)NC(=O)[C@H]1CC[C@H](NC(=S)Nc2ccc(-c3c4ccc(=O)cc-4oc4cc(O)ccc34)c(C(=O)O)c2)CC1)C(=O)N[C@@H](CCCCNC(=O)CCN(C)c1ccc(/N=N/c2ccc([N+](=O)[O-])cc2)cc1)C(=O)N[C@@H](CCCNC(=N)N)C(=O)N[C@@H](Cc1c[nH]cn1)C(=O)N[C@@H](CCCNC(=N)N)C(=O)N[C@@H](CCCCN)C(N)=O		1.07	1.04	14.7	2.55	10.3	1.09

The remaining lines, values ahead:

fold change (FC) [1]	fold change (FC) [2]	fold change (FC) [3]	fold change (FC) [4]	fold change (FC) [5]	fold change (FC) [6]	fold change (FC) [7]	Structure (SMILES)
12.3	0.99	1.18	5	3.51	3.83	1.01	C[C@H](NC(=O)[C@@H]1CCCN1C(=O)[C@H](C)NC(=O)[C@H]1CC[C@H](NC(=S)Nc2ccc(-c3c4ccc(=O)cc-4oc4cc(O)ccc34)c(C(=O)O)c2)CC1)C(=O)N1CCC[C@H]1C(=O)N[C@@H](CCCCNC(=O)CCN(C)c1ccc(/N=N/c2ccc([N+](=O)[O-])cc2)cc1)C(=O)N[C@@H](CCCCN)C(=O)NCC(=O)N[C@@H](CO)C(=O)N[C@@H](CCCCN)C(N)=O (X1-[Achc(trans-4)]APAPK(X2)KGSK-NH2)
	1.07	0.93	12	1.33	5.45	1.03	C[C@H](NC(=O)CNC(=O)CNC(=O)[C@H](CCCCN)NC(=O)[C@H]1CC[C@H](NC(=S)Nc2ccc(-c3c4ccc(=O)cc-4oc4cc(O)ccc34)c(C(=O)O)c2)CC1)C(=O)N[C@@H](CCCCNC(=O)CCc1ccc(/N=N/c2ccc(N(C)C)cc2)cc1)C(=O)N[C@@H](CCCNC(=N)N)C(=O)N[C@@H](Cc1c[nH]cn1)C(=O)N[C@@H](CCCNC(=N)N)C(=O)N[C@@H](CCCCN)C(N)=O
	1.08	1.03	13.8	3.6	5.89	1.04	CC(=O)N[C@@H](CCC(N)=O)C(=O)N[C@H](C(=O)N[C@@H](C)C(=O)N[C@@H](CCCNC(=N)N)C(=O)N[C@@H](CCCCNC(=O)CCc1ccc(/N=N/c2ccc(N(C)C)cc2)cc1)C(=O)N[C@@H](CO)C(=O)N[C@H](C(=O)NCC(=O)NCC(=O)NCCCNC(=S)Nc1ccc(-c2c3ccc(=O)cc-3oc3cc(O)ccc23)c(C(=O)O)c1)[C@@H](C)O)[C@@H](C)O
